Data as given in ChEMBL document CHEMBL2062496, “Identification of a sirtuin 3 inhibitor that displays selectivity over sirtuin 1 and 2” (Eur J Med Chem, 2012).
Activity calls are given as the source filed them. The calls are words filed in the database; no cut-off is given here.

Tests used:
[1] = Cytotoxicity against human SK-MEL-28 cells assessed as cell survival at 100 uM after 48 hrs; format: cell-based; conditions: read-out: Survival
Procedure, shortened: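 SK-MEL-28 cells grown in DMEM with 10% foetal bovine serum, 2 mM L-glutamine, penicillin and streptomycin. Cells plated and grown 48 h with or without compound at 100 µM. On the test day, cells washed in Locke's solution (134 mM NaCl, 5 mM KCl, 4 mM NaHCO3, 10 mM HEPES pH 7.6, CaCl2, 1 mM MgCl2, 5 mM sucrose), then incubated 90 min at 37 °C. Survival expressed as percent of control.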

[2] = molecular target: T1, NAD-dependent protein deacetylase sirtuin-2 (Homo sapiens) (UniProt Q8IXJ6); experiment: Inhibition of human SIRT2 assessed as enzyme activity using Fluor-de-Lys as substrate at 100 uM by fluorometry
T1 sequence (whole entry): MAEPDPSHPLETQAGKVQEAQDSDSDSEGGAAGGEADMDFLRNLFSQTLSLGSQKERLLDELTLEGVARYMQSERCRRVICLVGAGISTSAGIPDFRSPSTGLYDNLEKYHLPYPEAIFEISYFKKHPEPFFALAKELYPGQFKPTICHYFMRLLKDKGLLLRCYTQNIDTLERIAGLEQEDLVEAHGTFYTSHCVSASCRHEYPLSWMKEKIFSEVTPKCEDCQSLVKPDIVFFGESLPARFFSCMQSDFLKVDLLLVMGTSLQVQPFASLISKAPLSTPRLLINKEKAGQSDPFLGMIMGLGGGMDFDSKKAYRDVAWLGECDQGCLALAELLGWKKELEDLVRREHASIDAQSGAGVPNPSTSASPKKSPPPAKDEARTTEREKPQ
Procedure, shortened: (§1)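 Commercial Fluor-de-Lys kit, substrate human p53 379–382 peptide (Arg-His-Lys-Lys(Ac)). Human Sirt1 or Sirt2 was incubated with substrate, NAD+ and compound at 1 mM, also tested at 100 µM. Fluorescence scales with Lys382 deacetylation. Activity is expressed relative to control, mean ± S.E.M. of 3–4 replicates.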

[3] = molecular target: T2, NAD-dependent protein deacetylase sirtuin-1 (Homo sapiens) (UniProt Q96EB6); experiment: Inhibition of human SIRT1 assessed as enzyme activity using Fluor-de-Lys as substrate at 1 mM by fluorometry; set-up: scale not given: the % may be the effect or the level left; procedure, shortened: as §1
T2 sequence (whole entry): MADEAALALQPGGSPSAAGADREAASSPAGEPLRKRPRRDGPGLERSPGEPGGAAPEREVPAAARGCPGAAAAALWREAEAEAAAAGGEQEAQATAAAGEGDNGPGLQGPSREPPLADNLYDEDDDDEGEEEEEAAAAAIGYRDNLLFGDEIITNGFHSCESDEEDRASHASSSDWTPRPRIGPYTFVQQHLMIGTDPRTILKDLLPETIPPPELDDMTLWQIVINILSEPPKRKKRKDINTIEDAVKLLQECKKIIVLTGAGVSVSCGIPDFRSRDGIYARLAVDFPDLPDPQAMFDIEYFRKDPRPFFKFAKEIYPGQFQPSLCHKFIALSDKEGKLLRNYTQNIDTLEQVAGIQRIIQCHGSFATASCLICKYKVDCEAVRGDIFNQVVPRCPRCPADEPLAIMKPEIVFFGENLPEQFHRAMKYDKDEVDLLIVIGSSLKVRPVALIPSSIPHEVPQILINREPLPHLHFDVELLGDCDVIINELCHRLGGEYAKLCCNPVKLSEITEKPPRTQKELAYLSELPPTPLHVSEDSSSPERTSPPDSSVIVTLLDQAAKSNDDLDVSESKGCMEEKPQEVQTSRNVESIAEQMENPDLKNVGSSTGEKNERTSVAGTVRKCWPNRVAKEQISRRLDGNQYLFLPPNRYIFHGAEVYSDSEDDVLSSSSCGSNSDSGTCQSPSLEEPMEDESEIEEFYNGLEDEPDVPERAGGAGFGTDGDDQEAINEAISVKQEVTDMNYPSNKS

[4] = molecular target: T2, NAD-dependent protein deacetylase sirtuin-1 (Homo sapiens); experiment: Inhibition of human SIRT1 assessed as enzyme activity using Fluor-de-Lys as substrate at 100 uM by fluorometry; procedure, shortened: as §1
[5] = molecular target: T1, NAD-dependent protein deacetylase sirtuin-2 (Homo sapiens); experiment: Inhibition of human SIRT2 assessed as enzyme activity using Fluor-de-Lys as substrate at 1 mM by fluorometry; set-up: scale not given: the % may be the effect or the level left; procedure, shortened: as §1
[6] = system: SK-MEL-28; experiment: Reduction in ATP level in human SK-MEL-28 cells at 100 uM maintained in Locke's solution after 24 hrs by luciferase-based assay in absence of GF and glucose; format: functional, cell-based
Procedure, shortened: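 SK-MEL-28 cells were grown 24 h in Locke's saline lacking glucose and serum, with or without 100 µM compound; antimycin was the positive control. Cellular ATP was released with a somatic-cell releasing reagent, then luciferase/luciferin assay mix was added and bioluminescence read. Mean ± S.E.M. of 10–14 replicates from 3 separate experiments.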

[7] = system: SK-MEL-28; experiment: Effect on ATP level in human SK-MEL-28 cells maintained in medium containing GF and glucose at 100 uM after 24 hrs by luciferase-based assay; format: functional, cell-based
Procedure, shortened: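 SK-MEL-28 cells in DMEM with 10% FBS, grown 24 h in 96-well plates in regular medium (growth factors, glucose), with or without compound at 100 µM. Antimycin served as positive control. Cellular ATP was released with a somatic cell releasing reagent and read by luciferase/luciferin bioluminescence. Mean ± S.E.M. of 10–14 replicates from 3 separate experiments.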

SMILES	inhibition [2]	Activity [3] [%]	inhibition [4]	Activity [5] [%]	viability at 48 h, 100 µM [1] [%]	Activity [6]	Activity [7]
c1cncc(-c2c[nH]nn2)c1					69		
Cc1ccncc1C(N)=O	inactive	105	inactive	110			
Cc1ccc(C(=O)Nc2ccc(S(=O)(=O)O)c3cc(S(=O)(=O)O)cc(S(=O)(=O)O)c23)cc1NC(=O)c1cccc(NC(=O)Nc2cccc(C(=O)Nc3cc(C(=O)Nc4ccc(S(=O)(=O)O)c5cc(S(=O)(=O)O)cc(S(=O)(=O)O)c45)ccc3C)c2)c1		18		20			
Cc1ncccc1C(N)=O	inactive	101	inactive	107			
c1cncc(-n2ccnn2)c1	inactive	97	inactive	100			
NC(=O)c1cccnc1				71		Active	inactive
NC(=O)/C=C/c1cccnc1	inactive	99	inactive	109			
NS(=O)(=O)c1cccnc1	inactive	108	inactive	115			

The next lines start with results.

inhibition [2]	Activity [3] [%]	inhibition [4]	Activity [5] [%]	SMILES	viability at 48 h, 100 µM [1] [%]	Activity [6]	Activity [7]
inactive	86	inactive	115	O=C1NCCc2ncccc21			
inactive	117	inactive	145	O=C1NCc2ccncc21			
inactive	125	inactive	136	O=C1NCCc2ccncc21			
inactive	88	inactive	111	O=C1NCc2ncccc21			
